In ChEMBL document CHEMBL4152367, “Discovery of a Potent Thiazolidine Free Fatty Acid Receptor 2 Agonist with Favorable Pharmacokinetic Properties” (J Med Chem, 2018):
Activity calls are given as the source filed them. The rule behind the calls is not given here.

What was measured:
[1] = Metabolic stability in Balb/c mouse primary hepatocytes assessed as compound recovery after 2 hrs by LC-MS/MS analysis; type: ADME, cell-based, Hepatocyte; conditions: read-out: Drug recovery
[2] = molecular target: T1, Peroxisome proliferator-activated receptor delta (Homo sapiens) (UniProt Q03181); experiment: Antagonist activity at human PPARdelta expressed in Escherichia coli assessed as inhibition of GW0742-induced calcium flux at 10 uM by fluorimetry
T1 sequence (whole entry): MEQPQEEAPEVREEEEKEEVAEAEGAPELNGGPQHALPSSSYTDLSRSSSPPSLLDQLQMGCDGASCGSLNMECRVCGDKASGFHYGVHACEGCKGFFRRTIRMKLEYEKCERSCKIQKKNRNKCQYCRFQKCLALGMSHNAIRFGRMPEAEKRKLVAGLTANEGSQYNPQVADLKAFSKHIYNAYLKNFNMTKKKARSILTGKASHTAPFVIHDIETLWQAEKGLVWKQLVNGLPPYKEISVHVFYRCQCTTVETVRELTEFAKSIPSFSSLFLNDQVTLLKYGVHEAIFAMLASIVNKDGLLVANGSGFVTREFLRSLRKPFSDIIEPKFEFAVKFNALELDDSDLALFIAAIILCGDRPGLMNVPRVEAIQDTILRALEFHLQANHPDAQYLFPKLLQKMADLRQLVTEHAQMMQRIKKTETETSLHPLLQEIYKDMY

[3] = Metabolic stability in mouse liver microsomes assessed as compound remaining at 1 uM after 1 hr by HPLC method; type: ADME, microsome; conditions: read-out: Stability
Outline: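 Mouse liver microsomes 0.5 mg/mL with 1 µM test compound in 0.1 M PBS pH 7.4 plus NADPH. Pre-incubated 5 min at 37 °C before microsome addition, then 1 h at 37 °C with shaking. Quenched with ice-cold MeOH/MeCN 1:1, centrifuged; HPLC analysis relative to the 0 min sample.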

[4] = molecular target: T2, Oxysterols receptor LXR-beta (Homo sapiens) (UniProt P55055); experiment: Agonist activity at human LXRbeta expressed in Escherichia coli assessed as induction of calcium flux at 10 uM by fluorimetry
T2 sequence (whole entry): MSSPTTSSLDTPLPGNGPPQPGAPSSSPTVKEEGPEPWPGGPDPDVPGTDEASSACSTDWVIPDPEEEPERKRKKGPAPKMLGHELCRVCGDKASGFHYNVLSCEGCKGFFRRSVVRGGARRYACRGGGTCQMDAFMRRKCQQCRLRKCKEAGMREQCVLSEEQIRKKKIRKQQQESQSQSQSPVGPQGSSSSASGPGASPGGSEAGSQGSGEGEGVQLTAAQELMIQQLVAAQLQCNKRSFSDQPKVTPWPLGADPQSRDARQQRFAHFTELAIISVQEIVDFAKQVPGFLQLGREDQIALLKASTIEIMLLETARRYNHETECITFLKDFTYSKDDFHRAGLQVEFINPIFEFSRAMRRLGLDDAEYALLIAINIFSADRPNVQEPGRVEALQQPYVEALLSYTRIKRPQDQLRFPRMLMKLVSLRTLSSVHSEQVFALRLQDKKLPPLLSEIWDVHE

[5] = molecular target: T2, Oxysterols receptor LXR-beta (Homo sapiens); experiment: Antagonist activity at human LXRbeta expressed in Escherichia coli assessed as inhibition of T0901317-induced calcium flux at 10 uM by fluorimetry

remaining at 2 h [1]: 72%
inhibition [2]: inactive
remaining at 1 h, 1 µM [3]: 82%
Activity [4]: inactive
inhibition [5]: inactive
SMILES: Cc1noc(C)c1-c1ccc(C(=O)N2[C@@H](c3ccccc3Cl)SC[C@H]2C(=O)O)cc1
